Source: ChEMBL document CHEMBL1129547, “Synthesis and biological evaluation of naphthyldesferrithiocin iron chelators” (1996)

Legend:
[1] = The amount of iron absorbed by the treated animals at postdrug dosage of 150(umol/kg) (route sc)using distill water as vehical; format: functional, Cercopithecidae
Method in brief: (§1)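 Iron-overloaded Cebus monkeys were kept in metabolic cages on a low-iron liquid diet starting 7 days before dosing, fed by body weight with intake monitored, and fasted 24 h before dosing. They were sedated with ketamine (7–10 mg/kg im) plus scopolamine (0.04–0.07 mg/kg im). Urine and feces were collected every 24 h over days 1–3 and iron measured by flame AA. Iron balance = dietary intake − (urinary + fecal iron).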

[2] = The amount of iron absorbed by the untreated over a period of 3 days animals at prodrug dosage of 150(umol/kg) (route sc)using distill water as vehical; format: functional, Cercopithecidae
Method in brief: (§2)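 Baseline period in iron-overloaded Cebus monkeys housed in metabolic cages on a low-iron liquid diet begun 7 days before dosing, fed by body weight with intake monitored. Iron intake and output were measured over the 3 days before drug administration (day −2 to day 0). Urine and feces were collected at 24-h intervals and iron determined by flame atomic absorption. Net balance = intake − (urinary + fecal iron).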

[3] = The amount of iron absorbed by the treated animals at postdrug dosage of 150(umol/kg) (route per oral)using 40% cremophore as vehical in Cebus monkeys; format: functional; method in brief: as §1
[4] = The amount of iron absorbed by the untreated over a period of 3 days animals at prodrug dosage of 150(umol/kg) (route per oral)using 40% cremophore as vehical in Cebus monkeys; format: functional; method in brief: as §2
[5] = The amount of iron absorbed by the treated animals at postdrug dosage of 300(umol/kg) (route per oral)using 40% cremophore as vehical in Cebus monkeys; format: functional; method in brief: as §1
[6] = The amount of iron absorbed by the treated animals at postdrug dosage of 300(umol/kg) (route sub cutaneous) using 40% cremophore as vehical in Cebus monkeys; format: functional; method in brief: as §1
[7] = The amount of iron absorbed by the untreated over a period of 3 days animals at prodrug dosage of 300(umol/kg) (route per oral)using 40% cremophore as vehical in Cebus monkeys; format: functional; method in brief: as §2
[8] = The amount of iron absorbed by the untreated over a period of 3 days animals at prodrug dosage of 300(umol/kg) (route sub cutaneous) using 40% cremophore as vehical in Cebus monkeys; format: functional; method in brief: as §2

With CC(=O)N(O)CCCCCNC(=O)CCC(=O)N(O)CCCCCNC(=O)CCC(=O)N(O)CCCCCN [DEFEROXAMINE] the Postdrug [1] was 245 µg/kg and the Predrug [2] was 217 µg/kg.

In the case of C[C@]1(C(=O)O)CSC(c2ncccc2O)=N1 [DESFERRITHIOCIN], the Postdrug [3] is reported as -500 µg/kg and the Predrug [4] is reported as 230 µg/kg.

O=C(O)[C@@H]1CSC(c2c(O)ccc3ccccc23)=N1 gave a Postdrug [5] of 63 µg/kg, a Postdrug [6] of -9 µg/kg and a Predrug [7] of 54 µg/kg. The Predrug [8] was 26 µg/kg.

O=C(O)[C@@H]1CSC(c2cc3ccccc3cc2O)=N1 showed a Postdrug [5] of 49 µg/kg, a Postdrug [6] of 120 µg/kg and a Predrug [7] of 118 µg/kg. The Predrug [8] was 80 µg/kg.

For O=C(O)[C@H]1CSC(c2cc3ccccc3cc2O)=N1, the Postdrug [5] was -162 µg/kg, the Postdrug [6] was 156 µg/kg and the Predrug [7] was 25 µg/kg. For the same molecule, the Predrug [8] was 164 µg/kg.

For O=C(O)[C@H]1CSC(c2c(O)ccc3ccccc23)=N1, the Postdrug [5] was 381 µg/kg and the Predrug [7] was 358 µg/kg.
